From ChEMBL document CHEMBL2331286 (ACS Med Chem Lett, 2013)
Activity calls are given as the source filed them. No cut-off for these calls is given here.

How the values were obtained:
[1] = molecular target: T1, Serine/threonine-protein kinase B-raf (Homo sapiens, UniProt P15056, V600E); assay: Inhibition of N-terminal His tagged B-Raf V600E mutant (unknown origin) expressed in baculovirus infected insect cells co-expressing CDC37 assessed as decrease in biotinylated-MEK protein phosphorylation by AlphaScreen assay
T1 sequence (P15056 2-766 V600E limits assumed): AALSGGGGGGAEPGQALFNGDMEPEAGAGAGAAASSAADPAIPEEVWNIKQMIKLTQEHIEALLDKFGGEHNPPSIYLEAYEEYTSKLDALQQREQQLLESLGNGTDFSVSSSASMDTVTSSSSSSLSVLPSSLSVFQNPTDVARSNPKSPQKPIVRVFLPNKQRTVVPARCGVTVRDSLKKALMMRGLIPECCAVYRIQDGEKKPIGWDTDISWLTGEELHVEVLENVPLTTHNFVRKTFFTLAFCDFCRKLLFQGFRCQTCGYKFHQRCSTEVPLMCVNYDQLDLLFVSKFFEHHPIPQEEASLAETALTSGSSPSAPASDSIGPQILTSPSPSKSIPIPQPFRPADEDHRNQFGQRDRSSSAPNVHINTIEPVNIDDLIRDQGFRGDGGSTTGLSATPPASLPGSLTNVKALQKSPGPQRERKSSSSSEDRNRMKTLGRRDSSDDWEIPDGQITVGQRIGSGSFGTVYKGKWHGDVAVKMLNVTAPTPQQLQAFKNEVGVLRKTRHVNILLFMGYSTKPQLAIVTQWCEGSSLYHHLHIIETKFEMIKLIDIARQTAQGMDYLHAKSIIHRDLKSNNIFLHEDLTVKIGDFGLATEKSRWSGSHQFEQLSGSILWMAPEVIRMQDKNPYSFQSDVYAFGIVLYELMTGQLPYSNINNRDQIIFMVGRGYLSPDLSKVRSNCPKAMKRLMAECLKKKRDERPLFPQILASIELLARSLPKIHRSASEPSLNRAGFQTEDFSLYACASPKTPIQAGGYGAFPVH

[2] = molecular target: T1, Serine/threonine-protein kinase B-raf; assay: Inhibition of B-Raf V600E mutant in human SK-MEL-28 cells assessed as decrease in ERK phosphorylation incubated for 1 hr by immunoassay; assay type: cell-based
[3] = Oral bioavailability in rat; assay type: ADME, organism-based; details: in vivo
[4] = Blood clearance in iv dosed rat; assay type: ADME, organism-based
[5] = Intrinsic clearance in monkey liver microsome; assay type: ADME, Macaca mulatta; details: rhesus monkey, microsomes
SK-MEL-28 = assay: Inhibition of B-Raf V600E mutant-driven SK-MEL-28 cell proliferation after 72 hrs by CellTiter-Glo luminescent assay; assay type: functional, cell-based; details: Homo sapiens, SK-MEL-28, 72 h
[6] = Intrinsic clearance in dog liver microsome at 10 uM after 30 mins by LC/MS analysis; assay type: ADME, Canis lupus familiaris; details: microsomes, 0.5 h
[7] = Oral bioavailability in monkey; assay type: ADME, organism-based, Macaca mulatta; details: rhesus monkey, in vivo
Liver microsomes = assay: Intrinsic clearance in rat liver microsome; assay type: ADME
[8] = Blood clearance in iv dosed dog; assay type: ADME, organism-based, Canis lupus familiaris
[9] = Oral bioavailability in dog; assay type: ADME, organism-based, Canis lupus familiaris; details: in vivo
Rattus norvegicus = assay: Dose-normalized AUC in po dosed rat; assay type: ADME, organism-based; details: in vivo
Rhesus monkey = assay: Dose-normalized AUC in po dosed monkey; assay type: ADME, organism-based, Macaca mulatta; details: in vivo
[10] = Blood clearance in iv dosed monkey; assay type: ADME, organism-based, Macaca mulatta; details: rhesus monkey
Canis familiaris = assay: Dose-normalized AUC in po dosed dog; assay type: ADME, organism-based, Canis lupus familiaris; details: in vivo
Mus musculus [11] = assay: In vivo inhibition of B-Raf V600E mutant-mediated ERK1/2 phosphorylation in tumor of CD1 nu/nu mouse bearing B-Raf V600E mutant harboring human A375P-F11 cells at => 3 mg/kg, po administered as single dose measured after 2 to 6 hrs by duplex ELISA; assay type: functional
Method in brief: (§1)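 A375P-F11 xenografts in nude mice, oral gavage dosing in 0.5% HPMC/0.2% Tween-80 water pH 8.0. Tumors homogenized in Tris pH 7.5 lysis buffer with EDTA, EGTA, Triton X-100, SDS, phosphatase inhibitors, kept on ice; spun 14,000 rpm 15 min 4°C, flash frozen. Total and phospho-ERK1/2 measured by duplex electrochemiluminescent ELISA.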

COLO 205 = assay: Inhibition of human COLO205 cell proliferation; assay type: functional, cell-based
Mus musculus [12] = assay: In vivo inhibition of B-Raf V600E mutant-mediated ERK1/2 phosphorylation in tumor of CD1 nu/nu mouse bearing B-Raf V600E mutant harboring human A375P-F11 cells at =< 30 mg/kg, po administered as a single dose measured after 24 hrs by duplex ELISA; assay type: functional, organism-based; set-up: dose 30 mg/kg; method in brief: as §1
A375P-F11 = assay: Antitumor activity against B-Raf V600E mutant harboring human A375P-F11 cells xenografted in po dosed CD1 nu/nu mouse assessed as tumor growth inhibition administered qd for 14 days by Vernier caliper; assay type: functional, organism-based
Method in brief: (§2)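 A375P-F11 (single-cell clone of A375P selected by limiting dilution) grown as xenografts in nude mice; daily oral gavage started at ~150-200 mm3 tumors, vehicle 0.5% HPMC + 0.2% Tween-80 in water pH 8.0, 0.2 mL/20 g. Calipers twice weekly; volume = length x width² x 0.5; mean volume, n=7-8 mice/group. Complete regression = >93% volume decrease for ≥1 week.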

[13] = Antitumor activity against B-Raf V600E mutant harboring human A375P-F11 cells xenografted in CD1 nu/nu mouse assessed as tumor growth inhibition at 100 mg/kg, po qd for 14 days by Vernier caliper; assay type: functional; details: A375P-F11, 336 h, read-out: GI; method in brief: as §2
TGF-beta receptor type-1 = molecular target: T2, TGF-beta receptor type-1 (Homo sapiens, UniProt P36897); assay: Inhibition of Alk5 in TGF-beta-stimulated human HepG2 cells assessed as decrease in Smad2 phosphorylation treated for 45 mins prior to TGF-beta stimulation measured after 60 mins by odyssey blot scanner analysis; assay type: cell-based
T2 sequence (P36897 whole entry): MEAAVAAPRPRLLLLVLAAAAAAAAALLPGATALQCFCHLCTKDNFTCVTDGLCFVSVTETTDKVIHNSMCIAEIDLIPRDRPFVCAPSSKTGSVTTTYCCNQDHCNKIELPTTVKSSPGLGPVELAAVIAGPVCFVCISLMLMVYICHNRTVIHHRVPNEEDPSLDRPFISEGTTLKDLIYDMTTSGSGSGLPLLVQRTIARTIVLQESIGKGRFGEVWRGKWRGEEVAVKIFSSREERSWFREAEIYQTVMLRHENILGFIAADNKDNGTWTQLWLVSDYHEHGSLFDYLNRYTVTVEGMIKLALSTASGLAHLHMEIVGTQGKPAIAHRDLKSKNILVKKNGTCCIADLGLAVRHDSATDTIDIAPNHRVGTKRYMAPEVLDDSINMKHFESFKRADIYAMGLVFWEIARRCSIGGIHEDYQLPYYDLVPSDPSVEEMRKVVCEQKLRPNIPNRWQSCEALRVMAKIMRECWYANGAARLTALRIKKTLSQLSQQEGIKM
Method in brief: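 HepG2 cells seeded at 500,000 cells/well, adhered overnight at 37°C/5% CO2 in BME+10% serum; compound added in serum-free medium for 45 min, then stimulated with 1 ng/ml TGF-β for 60 min.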

Mus musculus [14] = assay: Toxicity in CD1 nu/nu mouse bearing B-Raf V600E mutant harboring human A375P-F11 cells assessed as changes in body weight at 0.1 to 100 mg/kg, po qd for 14 days; assay type: organism-based; set-up: dose 0.1-100 mg/kg, route oral; details: in vivo, 336 h
HFF = assay: Inhibition of proliferation of human HFF cells harboring wild type B-Raf; assay type: cell-based
Mus musculus [15] = assay: In vivo inhibition of B-Raf V600E mutant-mediated ERK1/2 phosphorylation in tumor of po dosed CD1 nu/nu mouse bearing B-Raf V600E mutant harboring human A375P-F11 cells administered as single dose by duplex ELISA; assay type: functional, organism-based; method in brief: as §1

Compound	IC50 [1]	IC50 [2]	AUC/dose (Rattus norvegicus)	AUC/dose (Canis familiaris)	other results
CC(C)c1nc(-c2ccc(F)c(NS(=O)(=O)c3cccc(F)c3)c2)c(-c2ccnc(N)n2)s1	536 nM	2560 nM	–	–	–
CC(C)c1nc(-c2cccc(NS(=O)(=O)c3c(F)cccc3F)c2F)c(-c2ccnc(Nc3ccc(N4CCOCC4)nc3)n2)s1	3.8 nM	23 nM	1748 ng·h/mL/mg/kg	42 ng·h/mL/mg/kg	bioavailability [3]: 85%; clearance [4]: 9 mL/min/kg; CLH [5]: 8 mL/min/g; IC50 (SK-MEL-28): 48 nM; CLH [6]: 53 mL/min/g; bioavailability [7]: 5%; CLH (Liver microsomes): 9 mL/min/g; clearance [8]: 38 mL/min/kg; bioavailability [9]: 10%; AUC/dose (Rhesus monkey): 23 ng·h/mL/mg/kg; clearance [10]: 39 mL/min/kg
CC(C)c1nc(-c2cccc(NS(=O)(=O)c3cccc(F)c3)c2)c(-c2ccnc(NC3CC3)n2)s1	32 nM	28 nM	16 ng·h/mL/mg/kg	–	–
CC(C)c1nc(-c2ccc(F)c(NS(=O)(=O)c3c(F)cccc3F)c2)c(-c2ccnc(NCCS(C)(=O)=O)n2)s1	13 nM	51 nM	1024 ng·h/mL/mg/kg	43 ng·h/mL/mg/kg	–
CC(C)c1nc(-c2cccc(NS(=O)(=O)c3cccc(F)c3)c2)c(-c2ccnc(NCCCN(C)C)n2)s1	28 nM	73 nM	–	–	–
CC(C)(C)c1nc(-c2cccc(NS(=O)(=O)c3cc(F)ccc3F)c2)c(-c2ccnc(N)n2)s1	8 nM	7 nM	27 ng·h/mL/mg/kg	–	–
CC(C)(C)c1nc(-c2ccc(F)c(NS(=O)(=O)c3c(F)cccc3F)c2)c(-c2ccnc(NCCS(C)(=O)=O)n2)s1	13 nM	11 nM	1373 ng·h/mL/mg/kg	–	–
CC(C)c1nc(-c2cccc(NS(=O)(=O)c3c(F)cccc3F)c2)c(-c2ccnc(N)n2)s1	40 nM	78 nM	23 ng·h/mL/mg/kg	–	–
CC(C)c1nc(-c2cccc(NS(=O)(=O)c3cccc(F)c3)c2)c(-c2ccnc(NCC(N)=O)n2)s1	11 nM	26 nM	6 ng·h/mL/mg/kg	–	–
CC(C)c1nc(-c2cccc(NS(=O)(=O)c3c(F)cccc3F)c2F)c(-c2ccnc(NCCS(C)(=O)=O)n2)s1	0.3 nM	7 nM	125 ng·h/mL/mg/kg	68 ng·h/mL/mg/kg	–
CC(C)(C)c1nc(-c2cccc(NS(=O)(=O)c3c(F)cccc3F)c2F)c(-c2ccnc(N)n2)s1 [DABRAFENIB]	–	–	729 ng·h/mL/mg/kg	3754 ng·h/mL/mg/kg	clearance [4]: 18 mL/min/kg; inhibition in vivo at 3 mg/kg (Mus musculus [11]): > 50%; IC50 (COLO 205): 7 nM; IC50 (SK-MEL-28): 3 nM; inhibition (Mus musculus [12]): inactive; growth inhibition (GI) (A375P-F11): Dose-dependent effect; clearance [8]: 4 mL/min/kg; inhibition in vivo at 100 mg/kg [13]: 50%; IC50 (TGF-beta receptor type-1): 3700 nM; Activity (Mus musculus [14]): Non-toxic; IC50 (HFF): 3000 nM; inhibition (Mus musculus [15]): Dose-dependent effect
CC(C)c1nc(-c2cccc(NS(=O)(=O)c3c(F)cccc3F)c2)c(-c2ccnc(NCCS(C)(=O)=O)n2)s1	1 nM	4 nM	34 ng·h/mL/mg/kg	–	–
